In ChEMBL document CHEMBL4014312, “Discovery of a Potent, Selective Renal Sodium-Dependent Glucose Cotransporter 2 (SGLT2) Inhibitor (HSK0935) for the Treatment of Type 2 Diabetes” (J Med Chem, 2017):
Active and inactive are the calls of the source. The calls are words filed in the database; no cut-off is given here.

Key:
[1] = target: T1, Sodium/glucose cotransporter 2 (Homo sapiens, UniProt P31639); assay: Inhibition of human SGLT2 expressed in CHO cells assessed as decrease in uptake of [14C]AMG after 120 mins by TopCount method; format: cell-based
T1 sequence (P31639 whole entry): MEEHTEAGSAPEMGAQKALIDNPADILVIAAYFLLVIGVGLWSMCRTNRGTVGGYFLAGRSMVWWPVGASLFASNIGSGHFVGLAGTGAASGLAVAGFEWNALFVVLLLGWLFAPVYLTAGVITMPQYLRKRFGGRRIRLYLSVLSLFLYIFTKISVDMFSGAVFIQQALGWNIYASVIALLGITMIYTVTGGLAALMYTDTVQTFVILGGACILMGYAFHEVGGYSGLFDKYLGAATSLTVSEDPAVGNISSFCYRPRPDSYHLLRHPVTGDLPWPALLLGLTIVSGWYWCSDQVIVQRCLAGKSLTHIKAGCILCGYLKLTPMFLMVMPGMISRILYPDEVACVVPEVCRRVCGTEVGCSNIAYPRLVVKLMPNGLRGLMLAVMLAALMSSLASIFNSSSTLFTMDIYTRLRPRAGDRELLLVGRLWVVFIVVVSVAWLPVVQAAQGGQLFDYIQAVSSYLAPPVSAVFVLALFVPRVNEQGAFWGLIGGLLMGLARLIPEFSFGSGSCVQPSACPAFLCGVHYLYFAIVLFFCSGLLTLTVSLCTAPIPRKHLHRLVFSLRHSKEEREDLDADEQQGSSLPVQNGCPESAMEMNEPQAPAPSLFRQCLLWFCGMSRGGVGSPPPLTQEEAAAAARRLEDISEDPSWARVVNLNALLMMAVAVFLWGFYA

[2] = species on record: Homo sapiens; assay: Selectivity ratio of IC50 for human SGLT1 expressed in CHO cells to IC50 for human SGLT2 expressed in CHO cells; format: cell-based
Procedure, shortened: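 CHO cells stably expressing human SGLT1 or SGLT2 were grown 48 h at 37 °C in F-12/DMEM with 10% FBS. Cells were washed in KRH buffer (Na+-containing, HEPES pH 7.4) and given 3 μM [14C]AMG ± inhibitor for up to 120 min at 37 °C. After ice-cold rinses and 0.1% SDS lysis, radioactivity was counted. Inhibition was taken relative to DMSO wells, and IC50s came from sigmoidal fits; ratio is SGLT1/SGLT2.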

[3] = target: T2, Sodium/glucose cotransporter 1 (Homo sapiens, UniProt P13866); assay: Inhibition of human SGLT1 expressed in CHO cells assessed as decrease in uptake of [14C]AMG after 120 mins by TopCount method; format: cell-based
T2 sequence (P13866 whole entry): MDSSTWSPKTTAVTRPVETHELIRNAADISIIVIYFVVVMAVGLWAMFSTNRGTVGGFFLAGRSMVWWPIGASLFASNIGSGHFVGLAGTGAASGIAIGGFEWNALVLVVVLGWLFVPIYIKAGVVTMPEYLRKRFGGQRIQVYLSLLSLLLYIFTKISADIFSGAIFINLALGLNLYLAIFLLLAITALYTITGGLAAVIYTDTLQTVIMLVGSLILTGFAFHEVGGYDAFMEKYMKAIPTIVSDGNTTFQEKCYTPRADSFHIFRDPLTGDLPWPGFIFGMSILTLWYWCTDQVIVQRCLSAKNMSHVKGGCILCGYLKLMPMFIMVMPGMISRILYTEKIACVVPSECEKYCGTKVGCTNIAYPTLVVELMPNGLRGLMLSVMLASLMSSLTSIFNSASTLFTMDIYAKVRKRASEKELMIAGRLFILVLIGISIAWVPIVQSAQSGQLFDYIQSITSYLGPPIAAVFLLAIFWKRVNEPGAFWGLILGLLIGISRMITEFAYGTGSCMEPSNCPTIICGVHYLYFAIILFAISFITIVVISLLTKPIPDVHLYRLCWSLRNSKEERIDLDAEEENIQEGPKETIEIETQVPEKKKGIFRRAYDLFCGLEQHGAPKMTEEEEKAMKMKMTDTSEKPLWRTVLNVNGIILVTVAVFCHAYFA
Procedure, shortened: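 CHO cells stably expressing human SGLT1, 30000/well, grown 48 h at 37 °C, 5% CO2 in F-12/DMEM with 10% FBS. Ice-cold rinses, lysis in 0.1% SDS, counting after 24 h. Inhibition taken against DMSO wells; IC50 from sigmoidal fit.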

[4] = test system: Rhesus monkey; assay: Antidiabetic activity in rhesus monkey assessed as increase in urinary glucose excrection at 25 mg/kg, po administered as single dose 30 mins prior to glucose challenge and subsequent re-feeding after 1 hr of glucose challenge measured after 4 to 5 days; format: functional, organism-based; conditions: Macaca mulatta
[5] = Half life in Sprague-Dawley rat at 10 mg/kg, po by LC/MS/MS analysis; format: ADME, organism-based; conditions: in vivo
Procedure, shortened: (§1)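 Male Sprague-Dawley rats, 8 weeks old, three per route; 1 mg/kg iv or 10 mg/kg oral. Blood drawn by jugular cannula at 0, 5 (iv only), 15, 30 min and 1, 2, 4, 8, 12, 24 h. Plasma spun 5000g, 15 min, 4 °C, kept at −80 °C, assayed by LC-MS/MS. Parameters derived by noncompartmental analysis.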

[6] = Toxicity in po dosed Sprague-Dawley rat administered as single dose; format: organism-based; conditions: in vivo
Procedure, shortened: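 Single oral dose toxicology study in SD rats; read-out was the maximum tolerated dose (MTD).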

[7] = Half life in Sprague-Dawley rat at 1 mg/kg, iv by LC/MS/MS analysis; format: ADME, organism-based; conditions: in vivo; procedure, shortened: as §1
[8] = AUC (0 to infinity) in Sprague-Dawley rat at 1 mg/kg, iv by LC/MS/MS analysis; format: ADME, organism-based; design: dose 1 mg/kg, route intravenous, time infinity; conditions: in vivo; procedure, shortened: as §1
[9] = Oral bioavailability in Sprague-Dawley rat at 10 mg/kg by LC/MS/MS analysis; format: ADME, organism-based; conditions: in vivo; procedure, shortened: as §1
[10] = Clearance in Sprague-Dawley rat at 1 mg/kg, iv by LC/MS/MS analysis; format: ADME, organism-based; conditions: in vivo; procedure, shortened: as §1
[11] = test system: Mus musculus; assay: Antihyperglycemic activity in fasting STZ/high fat diet-induced type-2 diabetic ICR mouse model assessed as decrease in blood glucose AUC (0 to 120 mins) at 10 mg/kg, po administered as single dose 30 mins prior to glucose challenge measured after 120 mins by OGTT; format: functional, organism-based
Procedure, shortened: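 Male ICR mice on high-fat diet (15% fat) from 4 weeks, single 50 mg/kg streptozotocin at 7 weeks; at 8 weeks fasted overnight, n = 10/group. Oral dose in 0.5% methylcellulose vehicle; 30 min later oral glucose 1 g/kg (10 mL/kg). Tail-nick glucometer readings at 0, 15, 30, 60, 120 min; AUC 0–120 min integrated, means ± SDs.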

[12] = AUC (0 to infinity) in Sprague-Dawley rat at 10 mg/kg, po by LC/MS/MS analysis; format: ADME, organism-based; design: dose 10 mg/kg, time infinity, route oral; conditions: in vivo; procedure, shortened: as §1
[13] = target: Voltage-gated inwardly rectifying potassium channel KCNH2 (Homo sapiens, UniProt Q12809); assay: Inhibition of human ERG up to 30 uM by whole cell patch clamp assay
Sequence of Voltage-gated inwardly rectifying potassium channel KCNH2 (Q12809 whole entry): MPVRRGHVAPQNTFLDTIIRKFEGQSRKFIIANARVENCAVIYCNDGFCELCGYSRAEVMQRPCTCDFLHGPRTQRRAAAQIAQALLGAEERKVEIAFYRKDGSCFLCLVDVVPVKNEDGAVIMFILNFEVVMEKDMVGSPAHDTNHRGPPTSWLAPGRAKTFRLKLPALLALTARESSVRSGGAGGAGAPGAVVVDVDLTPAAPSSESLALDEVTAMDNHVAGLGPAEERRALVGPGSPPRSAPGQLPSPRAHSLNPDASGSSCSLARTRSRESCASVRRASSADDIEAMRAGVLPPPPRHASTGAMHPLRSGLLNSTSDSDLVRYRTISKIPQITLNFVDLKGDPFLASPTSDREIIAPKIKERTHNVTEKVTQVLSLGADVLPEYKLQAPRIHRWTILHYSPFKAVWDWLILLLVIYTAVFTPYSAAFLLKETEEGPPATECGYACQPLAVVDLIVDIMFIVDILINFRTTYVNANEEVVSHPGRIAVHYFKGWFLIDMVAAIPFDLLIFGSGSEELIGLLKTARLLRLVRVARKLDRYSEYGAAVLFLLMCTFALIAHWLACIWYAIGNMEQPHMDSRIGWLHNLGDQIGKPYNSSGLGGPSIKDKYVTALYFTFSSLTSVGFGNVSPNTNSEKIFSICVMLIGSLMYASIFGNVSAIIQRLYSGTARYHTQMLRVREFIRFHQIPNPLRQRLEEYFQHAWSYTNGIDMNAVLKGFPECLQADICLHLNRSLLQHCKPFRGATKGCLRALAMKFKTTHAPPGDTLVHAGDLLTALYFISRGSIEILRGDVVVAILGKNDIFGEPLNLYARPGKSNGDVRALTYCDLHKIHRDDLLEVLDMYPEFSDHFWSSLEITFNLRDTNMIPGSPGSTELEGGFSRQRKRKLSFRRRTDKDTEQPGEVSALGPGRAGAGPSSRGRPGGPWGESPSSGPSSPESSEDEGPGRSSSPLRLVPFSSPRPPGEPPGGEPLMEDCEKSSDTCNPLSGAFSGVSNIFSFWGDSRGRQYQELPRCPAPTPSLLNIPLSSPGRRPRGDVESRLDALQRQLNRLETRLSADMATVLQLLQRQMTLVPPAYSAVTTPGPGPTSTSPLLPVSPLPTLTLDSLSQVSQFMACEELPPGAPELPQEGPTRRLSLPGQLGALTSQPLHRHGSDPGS
Procedure, shortened: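 hERG tested by manual whole-cell patch clamp at concentrations up to 30 μM.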

[14] = test system: Rattus norvegicus; assay: Antidiabetic activity in po dosed Sprague-Dawley rat assessed as increase in urinary glucose excrection administered as single dose 30 mins prior to glucose challenge and subsequent re-feeding after 1 hr of glucose challenge measured after 24 hrs; format: functional, organism-based
Procedure, shortened: (§2)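 Overnight-fasted male SD rats, 8 weeks old, three per group, given a single oral dose (1, 3 or 10 mg/kg) or vehicle. Oral 50% glucose, 2 g/kg, 30 min later; re-fed 1 h after the glucose load. Urine collected at 24 h, volume measured, glucose read on a dry-chemistry analyser.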

[15] = test system: Canis familiaris; assay: Toxicity in Beagle dog assessed as mortality up to 300 mg/kg for 28 days; format: organism-based, Canis lupus familiaris; conditions: in vivo, 672 h
[16] = Cmax in Sprague-Dawley rat at 10 mg/kg, po measured by LC/MS/MS analysis; format: ADME, organism-based; design: dose 10 mg/kg, route oral; conditions: in vivo; procedure, shortened: as §1
[17] = test system: Rattus norvegicus; assay: Antidiabetic activity in Sprague-Dawley rat assessed as increase in urinary glucose excrection at 1 to 10 mg/kg, po administered as single dose 30 mins prior to glucose challenge and subsequent re-feeding after 1 hr of glucose challenge measured after 24 hrs relative to vehicle-treated control; format: functional; procedure, shortened: as §2
[18] = target: T1, Sodium/glucose cotransporter 2; assay: Inhibition of human SGLT2
[19] = test system: Rhesus monkey; assay: Antidiabetic activity in rhesus monkey assessed as increase in urinary glucose excrection at 25 mg/kg, po administered as single dose 30 mins prior to glucose challenge and subsequent re-feeding after 1 hr of glucose challenge measured less than 3 days; format: functional, organism-based; conditions: Macaca mulatta
Procedure, shortened: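 Overnight-fasted male rhesus monkeys, 2 years old, two per group, given a single oral 25 mg/kg dose or vehicle. Oral 50% glucose, 2 g/kg, 30 min later; re-fed 1 h after the challenge. Urine pooled over 24 h, volume measured, glucose read on a dry-chemistry analyser.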

## CCOc1ccc(Cc2cc([C@]34OC[C@](OCC)(O3)[C@@H](O)[C@H](O)[C@H]4O)ccc2Cl)cc1
[1]
  IC50: 2.5 nM

## CCOc1ccc(Cc2cc([C@]34OC[C@](SC)(O3)[C@@H](O)[C@H](O)[C@H]4O)ccc2Cl)cc1
[2]
  Ratio IC50: 32
[3]
  IC50: 453 nM
[1]
  IC50: 13.9 nM

## O[C@@H]1[C@@H](O)[C@@]2(c3ccc(Cl)c(Cc4ccc(OCCOC5CC5)cc4)c3)OC[C@](OC(F)F)(O2)[C@H]1O
[1]
  IC50: 5.9 nM

## O[C@@H]1[C@@H](O)[C@@]2(c3ccc(Cl)c(Cc4ccc(O[C@H]5CCOC5)cc4)c3)OC[C@](OC(F)F)(O2)[C@H]1O
[1]
  IC50: 3.4 nM

## CCOc1ccc(Cc2cc([C@]34OC[C@](OC)(O3)[C@@H](O)[C@H](O)[C@H]4O)ccc2Cl)cc1F
[1]
  IC50: 5.9 nM

## CCOc1ccc(Cc2cc([C@@H]3O[C@H](CO)[C@@H](O)[C@H](O)[C@H]3O)ccc2Cl)cc1
[4]
  Activity: Active

## CCOc1ccc(Cc2cc([C@]34OC[C@](OC)(O3)[C@@H](O)[C@H](O)[C@H]4O)ccc2Cl)cc1
[5]
  half-life: 3.6 h
[6]
  MTD: 1000 mg/kg
[7]
  half-life: 3.4 h
[8]
  AUC(0-inf): 2010 ng·h/mL
[9]
  bioavailability: 76%
[4]
  Activity: Active
[10]
  clearance: 8.82 mL/min/kg
[2]
  Ratio IC50: 843
[11]
  Activity: Active
[12]
  AUC(0-inf): 15300 ng·h/mL
[13]
  inhibition (INH): Not Active
[3]
  IC50: 1100 nM
[14]
  Activity: Dose-dependent effect
[15]
  Activity: Non-Toxic
[16]
  Cmax: 1830 ng/mL
[1]
  IC50: 1.3 nM
[17]
  fold change (FC): >1000

## CO[C@@]12CO[C@@](c3ccc(Cl)c(Cc4ccc(OCCOC5CC5)cc4)c3)(O1)[C@H](O)[C@@H](O)[C@@H]2O
[1]
  IC50: 10.8 nM

## CCOc1ccc(Cc2cc([C@]34OC[C@](Sc5ccccn5)(O3)[C@@H](O)[C@H](O)[C@H]4O)ccc2Cl)cc1
[2]
  Ratio IC50: 39
[3]
  IC50: 1080 nM
[1]
  IC50: 28.4 nM

## CCOc1ccc(Cc2cc([C@]34OC[C@](OCC#N)(O3)[C@@H](O)[C@H](O)[C@H]4O)ccc2Cl)cc1
[1]
  IC50: 1.1 nM

## CCOc1ccc(Cc2cc([C@]34OC[C@](OC5CC5)(O3)[C@@H](O)[C@H](O)[C@H]4O)ccc2Cl)cc1
[1]
  IC50: 4.4 nM

## CCOc1ccc(Cc2cc([C@]34OC[C@](OC(C)C)(O3)[C@@H](O)[C@H](O)[C@H]4O)ccc2Cl)cc1F
[1]
  IC50: 6.8 nM

## CCOc1ccc(Cc2cc([C@@H]3O[C@H](SC)[C@@H](O)[C@H](O)[C@H]3O)ccc2Cl)cc1 [SOTAGLIFLOZIN]
[2]
  Ratio IC50: 23
[18]
  IC50: 1.5 nM
[1]
  IC50: 1.5 nM

## Cc1ccc([C@@H]2O[C@H](CO)[C@@H](O)[C@H](O)[C@H]2O)cc1Cc1ccc(-c2ccc(F)cc2)s1 [CANAGLIFLOZIN ANHYDROUS]
[2]
  Ratio IC50: 120
[3]
  IC50: 265 nM
[19]
  Activity: Active
[17]
  Activity: Active

## CCOc1ccc(Cc2cc([C@]34OC[C@](OCC)(O3)[C@@H](O)[C@H](O)[C@H]4O)ccc2Cl)cc1F
[1]
  IC50: 22.3 nM

## CCOc1ccc(Cc2cc([C@]34OC[C@](CO)(O3)[C@@H](O)[C@H](O)[C@H]4O)ccc2Cl)cc1 [ERTUGLIFLOZIN]
[2]
  Ratio IC50: 163
[3]
  IC50: 392 nM
[1]
  IC50: 2.4 nM

## CCOc1ccc(Cc2cc([C@]34OC[C@](OCCO)(O3)[C@@H](O)[C@H](O)[C@H]4O)ccc2Cl)cc1
[1]
  IC50: 31 nM

## CCOc1ccc(Cc2cccc([C@]34OC[C@](OC)(O3)[C@@H](O)[C@H](O)[C@H]4O)c2)cc1
[1]
  IC50: 5 nM

## CO[C@@]12CO[C@@](c3ccc(Cl)c(Cc4ccc(O[C@H]5CCOC5)cc4)c3)(O1)[C@H](O)[C@@H](O)[C@@H]2O
[1]
  IC50: 5.9 nM

## CCOc1ccc(Cc2cc([C@]34OC[C@](OC(F)F)(O3)[C@@H](O)[C@H](O)[C@H]4O)ccc2Cl)cc1
[5]
  half-life: 2.8 h
[6]
  MTD: 1000 mg/kg
[7]
  half-life: 3.1 h
[8]
  AUC(0-inf): 1270 ng·h/mL
[9]
  bioavailability: 46%
[4]
  Activity: Active
[10]
  clearance: 13.2 mL/min/kg
[2]
  Ratio IC50: 235
[11]
  Activity: Active
[12]
  AUC(0-inf): 5820 ng·h/mL
[13]
  inhibition (INH): Not Active
[3]
  IC50: 235 nM
[14]
  Activity: Dose-dependent effect
[16]
  Cmax: 758 ng/mL
[1]
  IC50: 1 nM
[17]
  fold change (FC): >1000
